Assay results: ChEMBL document CHEMBL3091318, “Potent and broad-spectrum antibacterial activity of indole-based bisamidine antibiotics: synthesis and SAR of novel analogs of MBX 1066 and MBX 1090” (2013)

Assays:
Assay type in all cases: functional
Bacillus anthracis = test: Antimicrobial activity against Bacillus anthracis Sterne after 16 to 20 hrs by broth microdilution method
Method in brief: (§1)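 CLSI broth microdilution. Log-phase cultures in cation-adjusted Mueller–Hinton broth were seeded at 1×10^5 CFU/mL and incubated at 37 °C with shaking for 16–20 h. Compounds were diluted from DMSO stocks to a final 1% DMSO. Growth was read as OD600, and MIC was taken as the lowest concentration with no apparent growth. At least 3 runs were done, and the average MIC is reported in μg/ml.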

Klebsiella pneumoniae = test: Antimicrobial activity against Klebsiella pneumoniae ATCC 13882 after 16 to 20 hrs by broth microdilution method
Method in brief: (§2)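 CLSI broth microdilution. Log-phase cultures grown in cation-adjusted Mueller–Hinton broth and seeded at 1×10^5 CFU/mL. Plates incubated at 37 °C with shaking for 16–20 h. DMSO stocks of compound were diluted into medium to 1% DMSO final. Growth was read as OD600. MIC (μg/ml) is the lowest concentration with no apparent growth, averaged over at least 3 assays.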

Staphylococcus aureus [1] = test: Antimicrobial activity methicillin-resistant against Staphylococcus aureus clinical isolate 1094 after 16 to 20 hrs by broth microdilution method
Enterococcus faecalis [2] = test: Antimicrobial activity Enterococcus faecalis ATCC 29212 after 16 to 20 hrs by broth microdilution method; method in brief: as §2
Pseudomonas aeruginosa [3] = test: Antimicrobial activity against efflux pump mexAB-oprM-deficient Pseudomonas aeruginosa PAO1 after 16 to 20 hrs by broth microdilution method; method in brief: as §2
Escherichia coli [4] = test: Antimicrobial activity against TolC efflux-deficient Escherichia coli K-12 after 16 to 20 hrs by broth microdilution method; method in brief: as §2
Staphylococcus aureus [5] = test: Antimicrobial activity against Staphylococcus aureus ATCC 25923 after 16 to 20 hrs by broth microdilution method; method in brief: as §1
Pseudomonas aeruginosa [6] = test: Antimicrobial activity against efflux pump-positive Pseudomonas aeruginosa PAO1 ATCC BAA-47 after 16 to 20 hrs by broth microdilution method; method in brief: as §2
Haemophilus influenzae = test: Antimicrobial activity against Haemophilus influenzae ATCC 10211 after 16 to 20 hrs by broth microdilution method
Method in brief: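 Broth microdilution per CLSI in Haemophilus Test Medium at 37 °C under 5% CO₂ for 16–20 h, seeded at 1×10^5 CFU/mL. Compound was added from DMSO stocks to 1% DMSO final. Growth was read as OD600. MIC (μg/ml) is the lowest concentration without apparent growth, averaged from at least 3 runs.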

Escherichia coli [7] = test: Selectivity ratio of MIC for efflux pump-positive Escherichia coli K-12 to MIC for TolC efflux-deficient Escherichia coli K-12
Enterococcus faecalis [8] = test: Antimicrobial activity vancomycin-resistant Enterococcus faecalis ATCC 51575 after 16 to 20 hrs by broth microdilution method; method in brief: as §1
Pseudomonas aeruginosa [9] = test: Selectivity ratio of MIC for efflux pump-positive Pseudomonas aeruginosa PAO1 ATCC BAA-47 to MIC for efflux pump mexAB-oprM-deficient Pseudomonas aeruginosa PAO1
Escherichia coli [10] = test: Antimicrobial activity against efflux pump-positive Escherichia coli K-12 after 16 to 20 hrs by broth microdilution method; method in brief: as §2
Acinetobacter baumannii = test: Antimicrobial activity against Acinetobacter baumannii ATCC 19606 after 16 to 20 hrs by broth microdilution method; method in brief: as §2
Pseudomonas aeruginosa [11] = test: Ratio of MBX 1066 MIC to compound MIC for Pseudomonas aeruginosa PAO1 ATCC BAA-47 after 16 to 20 hrs by broth microdilution method
Escherichia coli [12] = test: Ratio of MBX 1066 MIC to compound MIC for Escherichia coli K-12 after 16 to 20 hrs by broth microdilution method

Work on `O=C(O)C(F)(F)F.c1cc2cc(-c3ccc(-c4cc5ccc(C6=NCCN6)cc5[nH]4)cc3)[nH]c2cc1C1=NCCN1` yielded an MIC (Bacillus anthracis) of 0.31 mg/L, an MIC (Klebsiella pneumoniae) of 0.31 mg/L and an MIC (Staphylococcus aureus [1]) of 0.16 mg/L. The MIC (Enterococcus faecalis [2]) was 0.16 mg/L, the MIC (Pseudomonas aeruginosa [3]) was 1.25 mg/L and the MIC (Escherichia coli [4]) was 0.16 mg/L. The MIC (Staphylococcus aureus [5]) was 0.16 mg/L, the MIC (Pseudomonas aeruginosa [6]) was 7.5 mg/L and the MIC (Haemophilus influenzae) was 0.63 mg/L. It also gave a Ratio (Escherichia coli [7]) of 8, an MIC (Enterococcus faecalis [8]) of 0.16 mg/L and a Ratio (Pseudomonas aeruginosa [9]) of 6. The MIC (Escherichia coli [10]) was 1.25 mg/L and the MIC (Acinetobacter baumannii) was > 80 mg/L.

`O=C(O)C(F)(F)F.c1cc2cc(-c3ccc(-c4cc5ccc(C6=NCCN6)cc5[nH]4)s3)[nH]c2cc1C1=NCCN1` showed an MIC (Bacillus anthracis) of 0.16 mg/L, an MIC (Klebsiella pneumoniae) of 0.63 mg/L and an MIC (Staphylococcus aureus [1]) of 0.31 mg/L. For the same compound, the MIC (Enterococcus faecalis [2]) was 1.25 mg/L, the MIC (Pseudomonas aeruginosa [3]) was 1.25 mg/L and the MIC (Escherichia coli [4]) was 0.31 mg/L. The MIC (Staphylococcus aureus [5]) was 0.16 mg/L, the MIC (Pseudomonas aeruginosa [6]) was 10 mg/L and the MIC (Haemophilus influenzae) was 0.63 mg/L. It also gave an MIC (Enterococcus faecalis [8]) of 1.25 mg/L, an MIC (Escherichia coli [10]) of 0.63 mg/L and an MIC (Acinetobacter baumannii) of 10 mg/L.

In the case of `O=C(O)C(F)(F)F.c1cc2cc(-c3ccc(-c4cc5ccc(C6=NCCCN6)cc5[nH]4)cc3)[nH]c2cc1C1=NCCCN1`, the MIC (Bacillus anthracis) is reported as 0.08 mg/L, the MIC (Klebsiella pneumoniae) is reported as 0.31 mg/L and the MIC (Staphylococcus aureus [1]) is reported as 0.08 mg/L. The MIC (Enterococcus faecalis [2]) was 0.08 mg/L, the MIC (Pseudomonas aeruginosa [3]) was 0.31 mg/L and the MIC (Escherichia coli [4]) was 0.16 mg/L. The MIC (Staphylococcus aureus [5]) was 0.08 mg/L, the MIC (Pseudomonas aeruginosa [6]) was 0.31 mg/L and the MIC (Haemophilus influenzae) was 0.31 mg/L. The MIC (Enterococcus faecalis [8]) was 0.08 mg/L, the Ratio (Pseudomonas aeruginosa [11]) was >20 and the Ratio (Escherichia coli [12]) was 10. For the same compound, the MIC (Escherichia coli [10]) was 0.16 mg/L and the MIC (Acinetobacter baumannii) was 2.5 mg/L.

For `CC(=O)O.c1cc2cc(-c3ccc(-c4cc5ccc(C6=NCCCN6)cc5[nH]4)nc3)[nH]c2cc1C1=NCCCN1`, the MIC (Bacillus anthracis) was 0.16 mg/L, the MIC (Klebsiella pneumoniae) was 5 mg/L and the MIC (Staphylococcus aureus [1]) was 0.16 mg/L. It also gave an MIC (Enterococcus faecalis [2]) of 0.63 mg/L, an MIC (Pseudomonas aeruginosa [3]) of 2.5 mg/L and an MIC (Escherichia coli [4]) of 0.16 mg/L. The MIC (Staphylococcus aureus [5]) was 0.16 mg/L, the MIC (Pseudomonas aeruginosa [6]) was 2.5 mg/L and the MIC (Haemophilus influenzae) was 2.5 mg/L. It also gave an MIC (Enterococcus faecalis [8]) of 0.16 mg/L, an MIC (Escherichia coli [10]) of 0.63 mg/L and an MIC (Acinetobacter baumannii) of 20 mg/L.
